{"source": "ChEMBL document CHEMBL1212806", "about": "“Chemoselective small molecules that covalently modify one lysine in a non-enzyme protein in plasma” (Nat Chem Biol, 2010)", "key": {"[1]": {"target": "T1, Transthyretin (Homo sapiens, UniProt P02766)", "assay": "Inhibition of wild type TTR amyloidogenesis assessed as inhibition of fibril formation after 72 hrs at pH 4.4 by spectrophotometry relative to untreated control"}, "[2]": {"target": "T1, Transthyretin", "assay": "Stabilization of wild-type TTR tetramer assessed as time needed for 95% TTR-compound conjugate formation by C18-RP-HPLC"}, "[3]": {"target": "T1, Transthyretin", "assay": "Binding affinity to TTR in human plasma at 10.8 uM after 24 hrs RP-HPLC analysis", "assay_type": "cell-free"}, "[4]": {"system": "Transthyretin (Homo sapiens), P02766 [V50M]", "assay": "Inhibition of TTR V30M mutant amyloidogenesis assessed as fibril formation at […] after 72 hrs at pH 4.4 by spectrophotometry relative to untreated control", "design": "scale not given: the % may be the effect or the level left"}, "[5]": {"target": "T1, Transthyretin", "assay": "Inhibition of wild type TTR amyloidogenesis assessed as fibril formation at 7.2 uM after 72 hrs at pH 4.4 by spectrophotometry relative to untreated control", "design": "scale not given: the % may be the effect or the level left"}, "[6]": {"target": "T1, Transthyretin", "assay": "Binding affinity to wild type TTR assessed as induction of benzoylation at Lys15 residue of TTR subunit by LC-MS method"}, "[7]": {"target": "T1, Transthyretin", "assay": "Stabilization of wild-type TTR tetramer assessed as rate of TTR-compound conjugate formation by C18-RP-HPLC"}, "[8]": {"target": "T1, Transthyretin", "assay": "Binding affinity to wild type TTR tetramer in human plasma assessed as covalent chemoselective amide bond formation with Lys15 residue of TTR subunit at 7.2 uM after 18 hrs by RP-HPLC analysis", "assay_type": "cell-free"}, "[9]": {"target": "T1, Transthyretin", "assay": "Inhibition of wild type TTR amyloidogenesis assessed as fibril formation at […] after 72 hrs at pH 4.4 by spectrophotometry relative to untreated control", "design": "scale not given: the % may be the effect or the level left"}, "[10]": {"species_on_record": "Homo sapiens", "assay": "Binding affinity to TTR K15A mutant tetramer in human plasma assessed as covalent chemoselective amide bond formation with residue-15 of TTR subunit at 7.2 uM after 18 hrs by RP-HPLC analysis", "assay_type": "cell-free"}, "[11]": {"assay": "Toxicity in human IMR32 cells assessed as reduction of cell viability after 24 hrs by resazurin reduction assay", "assay_type": "cell-based", "details": "imr-32, 24 h", "summary_of_the_method": "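IMR-32 cells (6,000/well, overnight) were exposed 24 h at 37 °C to compound preincubated 18 h at 37 °C in HBSS without TTR, diluted 1:1 in supplemented Opti-MEM. Viability was read by resazurin fluorescence (Ex/Em 530/590, 1 h), as % of vehicle-treated cells after blank subtraction.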"}, "[12]": {"target": "T1, Transthyretin", "assay": "Binding affinity to wild type TTR in human plasma assessed as covalent modification of TTR subunit after 18 hrs by RP-HPLC analysis", "assay_type": "cell-free"}, "[13]": {"system": "Transthyretin (Homo sapiens), P02766 [V50M]", "assay": "Inhibition of TTR V30M mutant amyloidogenesis assessed as fibril formation at 7.2 uM after 72 hrs at pH 4.4 by spectrophotometry relative to untreated control", "design": "scale not given: the % may be the effect or the level left"}, "[14]": {"target": "T1, Transthyretin", "assay": "Inhibition of wild type TTR induced cytotoxicity in human IMR32 cells assessed as cell viability after 24 hrs by resazurin reduction assay", "assay_type": "cell-based", "details": "IMR-32", "summary_of_the_method": "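IMR-32 neuroblastoma cells were seeded at 6,000/well in Opti-MEM with 5% FBS and grown overnight. Cold-purified WT-TTR in HBSS was preincubated 18 h at 37 °C with compound, then diluted 1:1 in supplemented Opti-MEM onto cells. After 24 h at 37 °C, resazurin was added and fluorescence read (Ex/Em 530/590) after 1 h. Results are % of vehicle, blank-subtracted, mean ± SE of 2 experiments, at least triplicate.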"}, "[15]": {"target": "T1, Transthyretin", "assay": "Binding affinity to wild-type TTR assessed as nonchemoselective conjugation of TTR after 18 hrs by C18-RP-HPLC"}, "[16]": {"target": "T1, Transthyretin", "assay": "Noncovalent binding affinity to wild type TTR T4 site assessed as fibril formation at 7.2 uM after 72 hrs at pH 4.4 by RP-HPLC analysis"}, "[17]": {"target": "T1, Transthyretin", "assay": "Inhibition of wild type TTR amyloidogenesis assessed as fibril formation at 1.8 to 2.7 uM after 120 hrs at pH 4.4 by spectrophotometry relative to untreated control"}, "[18]": {"target": "T1, Transthyretin", "assay": "Noncovalent binding affinity to TTR K15A mutant T4 site assessed as fibril formation at 7.2 uM after 72 hrs at pH 4.4 by RP-HPLC analysis"}, "[19]": {"assay": "Binding affinity to TTR K15A mutant assessed as nonchemoselective conjugation of TTR after 18 hrs by C18-RP-HPLC"}}, "note": "Calls of active or inactive are those of the source. The rule behind the calls is not given here.", "data": [{"smiles": "Cc1cc(/C=C/c2cccc(C(=O)Sc3ccccc3)c2)cc(C)c1O", "values": [{"measurement": "inhibition", "setting": "[1]", "result": "Dose-dependent effect"}, {"measurement": "TIME", "setting": "[2]", "result": 1.35, "unit": "h"}, {"measurement": "Activity", "setting": "[3]", "result": "Active"}, {"measurement": "Activity", "setting": "[4]", "result": 34, "unit": "%"}, {"measurement": "Activity", "setting": "[5]", "result": 2, "unit": "%"}, {"measurement": "Activity", "setting": "[6]", "result": "Active"}, {"measurement": "T1/2", "setting": "[7]", "result": 15, "unit": "min"}, {"measurement": "Activity", "setting": "[8]", "result": "Active"}, {"measurement": "Activity", "setting": "[9]", "result": 16, "unit": "%"}, {"measurement": "Activity", "setting": "[10]", "result": "inactive"}, {"measurement": "Activity", "setting": "[11]", "result": "Non-toxic"}, {"measurement": "Activity", "setting": "[12]", "result": 48, "unit": "%"}, {"measurement": "Activity", "setting": "[13]", "result": 3, "unit": "%"}, {"measurement": "inhibition", "setting": "[14]", "result": "Dose-dependent effect"}]}, {"smiles": "Cc1cc(/C=C/c2ccc(C(=O)Oc3ccc(F)cc3)cc2)cc(C)c1O", "values": [{"measurement": "Activity", "setting": "[15]", "result": "Active"}]}, {"smiles": "Cc1cc(/C=C/c2cccc(C(=O)Oc3ccc(F)cc3)c2)cc(C)c1O", "values": [{"measurement": "TIME", "setting": "[2]", "result": 21.9, "unit": "h"}, {"measurement": "Activity", "setting": "[10]", "result": "inactive"}, {"measurement": "Activity", "setting": "[11]", "result": "Non-toxic"}]}, {"smiles": "Cc1cc(/C=C/c2cccc(C(=O)O)c2)cc(C)c1O", "values": [{"measurement": "IC50", "setting": "[1]", "result": 3070, "unit": "nM"}, {"measurement": "inhibition", "setting": "[1]", "result": "Dose-dependent effect"}, {"measurement": "Activity", "setting": "[16]", "result": "Active"}, {"measurement": "inhibition", "setting": "[17]", "result": "Active"}, {"measurement": "Activity", "setting": "[18]", "result": "Active"}, {"measurement": "Activity", "setting": "[11]", "result": "Non-toxic"}, {"measurement": "inhibition", "setting": "[14]", "result": "Dose-dependent effect"}]}, {"smiles": "Cc1cc(/C=C/c2ccccc2)cc(C)c1O", "values": [{"measurement": "inhibition", "setting": "[1]", "result": "Dose-dependent effect"}, {"measurement": "Activity", "setting": "[16]", "result": "Active"}, {"measurement": "inhibition", "setting": "[17]", "result": "Active"}, {"measurement": "Activity", "setting": "[18]", "result": "Active"}, {"measurement": "Activity", "setting": "[11]", "result": "Non-toxic"}, {"measurement": "inhibition", "setting": "[14]", "result": "Dose-dependent effect"}]}, {"smiles": "Cc1cc(/C=C/c2ccc(C(=O)Oc3ccccc3[N+](=O)[O-])cc2)cc(C)c1O", "values": [{"measurement": "Activity", "setting": "[19]", "result": "Active"}, {"measurement": "Activity", "setting": "[15]", "result": "Active"}]}, {"smiles": "Cc1cc(/C=C/c2cccc(C(=O)Oc3ccccc3[N+](=O)[O-])c2)cc(C)c1O", "values": [{"measurement": "IC50", "setting": "[1]", "result": 2260, "unit": "nM"}, {"measurement": "inhibition", "setting": "[1]", "result": "Dose-dependent effect"}, {"measurement": "TIME", "setting": "[2]", "result": 0.983, "unit": "h"}, {"measurement": "Activity", "setting": "[3]", "result": "Active"}, {"measurement": "Activity", "setting": "[4]", "result": 33, "unit": "%"}, {"measurement": "Activity", "setting": "[5]", "result": 4, "unit": "%"}, {"measurement": "Activity", "setting": "[6]", "result": "Active"}, {"measurement": "T1/2", "setting": "[7]", "result": 5, "unit": "min"}, {"measurement": "Activity", "setting": "[8]", "result": "Active"}, {"measurement": "Activity", "setting": "[9]", "result": 21, "unit": "%"}, {"measurement": "Activity", "setting": "[10]", "result": "inactive"}, {"measurement": "Activity", "setting": "[12]", "result": 49, "unit": "%"}, {"measurement": "Activity", "setting": "[13]", "result": 3, "unit": "%"}]}, {"smiles": "Cc1cc(/C=C/c2ccc(C(=O)Sc3ccccc3)cc2)cc(C)c1O", "values": [{"measurement": "Activity", "setting": "[15]", "result": "Active"}]}, {"smiles": "O=C(Sc1ccccc1)c1cccc(/C=C/c2cc(Br)c(O)c(Br)c2)c1", "values": [{"measurement": "inhibition", "setting": "[1]", "result": "Dose-dependent effect"}, {"measurement": "TIME", "setting": "[2]", "result": 21.2, "unit": "h"}, {"measurement": "Activity", "setting": "[3]", "result": "Active"}, {"measurement": "Activity", "setting": "[4]", "result": 17, "unit": "%"}, {"measurement": "Activity", "setting": "[5]", "result": 2, "unit": "%"}, {"measurement": "Activity", "setting": "[6]", "result": "Active"}, {"measurement": "Activity", "setting": "[8]", "result": "Active"}, {"measurement": "Activity", "setting": "[9]", "result": 12, "unit": "%"}, {"measurement": "Activity", "setting": "[10]", "result": "inactive"}, {"measurement": "Activity", "setting": "[12]", "result": 36, "unit": "%"}, {"measurement": "Activity", "setting": "[13]", "result": 3, "unit": "%"}]}]}
